According to article PMC3835402 (Molecular bioSystems, 2010):
Entries after “also recorded” stand apart in the source; their conditions may differ.

How the values were obtained:
endogenous ER-α = molecular target: T1, endogenous ER-α (Homo sapiens, UniProt P03372); assay: ER degradation in MCF7 cells by western blotting; assay type: cell-based; conditions: western blot; for ER level on treatment with 13 and the proteasome inhibitor epoxomicin: Fig. 4A
T1 sequence (P03372 1-595): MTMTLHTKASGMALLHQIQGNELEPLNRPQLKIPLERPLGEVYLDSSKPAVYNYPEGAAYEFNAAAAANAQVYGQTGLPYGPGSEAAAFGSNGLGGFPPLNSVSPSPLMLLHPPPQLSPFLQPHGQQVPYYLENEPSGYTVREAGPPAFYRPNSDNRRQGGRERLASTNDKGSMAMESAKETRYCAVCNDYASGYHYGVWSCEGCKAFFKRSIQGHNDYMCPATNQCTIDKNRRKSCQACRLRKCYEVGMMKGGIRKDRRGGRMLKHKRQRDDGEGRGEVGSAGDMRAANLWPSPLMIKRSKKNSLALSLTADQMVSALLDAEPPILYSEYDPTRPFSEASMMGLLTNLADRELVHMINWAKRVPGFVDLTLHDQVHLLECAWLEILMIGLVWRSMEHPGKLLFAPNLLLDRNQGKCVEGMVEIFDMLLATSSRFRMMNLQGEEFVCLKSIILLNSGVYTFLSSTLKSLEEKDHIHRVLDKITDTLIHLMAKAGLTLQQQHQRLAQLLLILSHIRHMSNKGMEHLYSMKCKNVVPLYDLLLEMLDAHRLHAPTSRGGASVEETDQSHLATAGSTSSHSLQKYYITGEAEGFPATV

ER = molecular target: T2, ER (Homo sapiens, UniProt P03372); assay: ER immunofluorescence in MCF7 cells; assay type: cell-based; conditions: ER green, DAPI blue, compared to controls, Fig. 4C
T2 sequence (P03372 1-595): T1 sequence (P03372 1-595)
In short: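 MCF7 on ethanol/UV-sterilized coverslips, attached 24 h, then kept in phenol-red-free RPMI with 5% charcoal/dextran FBS. Test compound diluted in that medium, applied as for the western blots. Fixed in 4% PFA, permeabilized with 0.2% Triton X. Blocked in 10% goat serum/0.1% BSA in PBST. Anti-ER 1 h at 37°C, then Alexa Fluor 488 secondary 30 min. DAPI mount, inverted fluorescence microscopy.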

MCF7 cells = assay: Cell viability assay by MTS; assay type: cell-based, human; conditions: 48 hour treatment, Fig. 5B
In short: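 MCF7 seeded at 5 × 10³ cells in RPMI 1640 with 10% FBS overnight, then switched to 5% charcoal-dextran FBS RPMI for 24 h before dosing. Test compound was added in DMSO vehicle for 48 h. Viability was read by MTS (CellTiter 96 AQueous One) absorbance at 490 nm. IC50 was fitted by nonlinear sigmoid dose-response regression from at least triplicate results.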

CC[C@H](C)[C@H](NC(=O)[C@H]([C@@H](C)CC)N(C)C(C)=O)C(=O)N[C@H](C(=O)N[C@@H](CC(C)C)C(=O)[C@@]1(C)CO1)[C@@H](C)O [epoxomicin, reference compound]
ER level on treatment with 13 and the proteasome inhibitor epoxomicin (endogenous ER-α): accumulation of the ER
ER level by immunofluorescence (ER): causes the accumulation of the ER

-Leu-Ala-Nle-Leu-Tyr-Ile-OBzl [compound 17]
ER level by immunofluorescence (ER): does not cause ER degradation

-Leu-Ala-Pro^OH-Tyr-Ile-OBzl [compound 12]
ER degradation, dependence on the hydroxyproline residue (pVHL recognition) (endogenous ER-α; Fig. 4B (text says Fig 4C)): effectively causes ER degradation

-Leu-Ala-Pro^OH-Tyr-Ile-OBzl [compound 13]
time-dependent ER degradation, treated once (endogenous ER-α; between 48 and 72 hours, Fig. 3D): stable between 48 and 72 hours
ER level on treatment with 13 and the proteasome inhibitor epoxomicin (endogenous ER-α): proteasome-dependent
ER degradation at even lower doses (endogenous ER-α; data not shown): degraded the ER most effectively
inhibition of proliferation of MCF7 cells (MCF7 cells): best efficacy; also recorded: most effective

-Leu-Ala-Pro^OH-Tyr-Ile-OBzl [compound 15]
ER degradation at the highest concentration examined (endogenous ER-α; 50 μM, 48 hour treatment, Fig. 3B): all PROTACs but 15 showed significant ER degradation
